In ChEMBL document CHEMBL1781875, “Chemoenzymatic synthesis with lipase catalyzed resolution and evaluation of antitumor activity of (R/S)-2-[2-hydroxy-3-(4-phenylpiperazin-1-yl)propyl]-1H-pyrrolo[3,4-b]quinolin-3(2H)-one” (Eur J Med Chem, 2011) one finds viability, IC50 and Activity data, which are given here for 4 compounds.

Test [1] concerns SK-N-SH. As to the kind of experiment: Cytotoxicity against human SK-N-SH cells assessed as cell viability at 10 uM after 48 hrs by MTT assay relative to untreated control. Format: functional. The settings on record: read-out: Activity. The method, boiled down: (§1)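 Exponentially growing cells seeded at 2.0 × 10⁴ per well in 24-well plates, drug-treated in triplicate for 48 h at 37 °C under 5% CO₂. MTT in RPMI-1640 was added, followed by 2–3 h at 37 °C. Formazan was dissolved in DMSO and OD read at 540 nm. Viability is given as % of untreated cells (100%), mean ± SEM of three determinations.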

Test [2] deals with A549. Briefly: Cytotoxicity against human A549 cells assessed as inhibition of cell growth after 48 hrs by MTT assay. It counts as functional, cell-based. The settings on record: A549, 48 h. In short, it runs like this:
as §1

In test [3] the test system is A549. Briefly: Cytotoxicity against human A549 cells assessed as cell viability at 25 uM after 48 hrs by MTT assay relative to untreated control. The settings on record: A549, 48 h, read-out: Activity. Format: functional. The method, boiled down: as §1
On the technique in general: Tetrazolium assays rely on reduction of a dye to a coloured formazan, in cell work by metabolically active cells.

The subject of test [4] is A549. Briefly: Cytotoxicity against human A549 cells assessed as cell viability at 10 uM after 48 hrs by MTT assay relative to untreated control. The following applies: A549, 48 h, read-out: Activity. Format: functional. The method, boiled down: as §1
The subject of test [5] is SK-N-SH. As to the kind of experiment: Cytotoxicity against human SK-N-SH cells assessed as cell viability at 25 uM after 48 hrs by MTT assay relative to untreated control. It counts as functional. The settings on record: read-out: Activity. The method, boiled down:
as §1

Test [6] has as its system SK-N-SH. Briefly: Cytotoxicity against human SK-N-SH cells assessed as inhibition of cell growth after 48 hrs by MTT assay. It counts as functional, cell-based. The method, boiled down: as §1
The test system of test [7] is A549. As to the kind of experiment: Cytotoxicity against human A549 cells assessed as cell viability at 50 uM after 48 hrs by MTT assay relative to untreated control. The settings on record: A549, 48 h, read-out: Activity. Format: functional. In short, it runs like this:
as §1

The test system of test [8] is SK-N-SH. Briefly: Cytotoxicity against human SK-N-SH cells assessed as cell viability at 50 uM after 48 hrs by MTT assay relative to untreated control. It counts as functional. The settings on record: read-out: Activity. The method, boiled down: as §1
In test [9] the test system is A549. Briefly: Cytotoxicity against human A549 cells assessed as cell viability at 0.1 uM after 48 hrs by MTT assay relative to untreated control. It counts as functional. The settings on record: A549, 48 h, read-out: Activity. The method, boiled down:
as §1

In test [10] the test system is A549. Briefly: Cytotoxicity against human A549 cells assessed as cell viability at1 uM after 48 hrs by MTT assay relative to untreated control. It counts as functional. In short, it runs like this:
as §1

For test [11], the system named is SK-N-SH. As to the kind of experiment: Cytotoxicity against human SK-N-SH cells assessed as cell viability at 1 uM after 48 hrs by MTT assay relative to untreated control. It counts as functional. The following applies: read-out: Activity. The method, boiled down:
as §1

Test [12] concerns A549. Briefly: Cytotoxicity against human A549 cells assessed as cell viability at 5 uM after 48 hrs by MTT assay relative to untreated control. It counts as functional. The following applies: A549, 48 h, read-out: Activity. In short, it runs like this:
as §1

Test [13] concerns SK-N-SH. Briefly: Cytotoxicity against human SK-N-SH cells assessed as cell viability at 0.1 uM after 48 hrs by MTT assay relative to untreated control. It counts as functional. The settings on record: read-out: Activity. The method, boiled down: as §1
The test system of test [14] is SK-N-SH. As to the kind of experiment: Cytotoxicity against human SK-N-SH cells assessed as cell viability at 5 uM after 48 hrs by MTT assay relative to untreated control. The settings on record: read-out: Activity. Format: functional. In short, it runs like this:
as §1

The IC50 is the concentration needed to halve the response being measured. For `O=C1c2nc3ccccc3cc2CN1C[C@@H](O)CN1CCN(c2ccccc2)CC1`, the viability at 10 µM in [1] is 76.8%; in test [4], 90.7%. Also, the IC50 is 54.8 µM in test [2] and 16.2 µM in test [6]. In addition, the viability at 25 µM was found to be 81.8% in [3] and 69.1% in test [5]. Besides, the results for the viability at 50 µM in test [7] and in test [8] were 74.7% and 49.4%, respectively.

On to `O=C1c2nc3ccccc3cc2CN1CC(O)CN1CCN(c2ccccc2)CC1` (racemic), for which the viability at 10 µM in test [1] is 78.3%; in [4], 96.5%. For the same compound, the values for the IC50 in [2] and in [6] were 63.2 µM and 65.1 µM, respectively. In addition, the viability at 25 µM in test [3] turned out to be 85.5%; in test [5] it was 73.5%. In addition, the viability at 50 µM in test [7] was determined as 78.7%; in [8] it was 70.5%.

As for `COc1cccc2c1C(=O)c1c(O)c3c(c(O)c1C2=O)C[C@@](O)(C(=O)CO)C[C@@H]3O[C@H]1C[C@H](N)[C@H](O)[C@H](C)O1` [DOXORUBICIN], the viability at 0.1 µM is 76.6% in [9] and 72.5% in [13]. Also, the Activity in [10] is given as 65.33%. In addition, the viability at 1 µM in test [11] is 60.8%. Further, the figures for the viability at 5 µM in [12] and in [14] were 33.9% and 51%, respectively. The IC50 in [6] amounted to 19.9 µM.

Take `CC(=O)O[C@H](CN1CCN(c2ccccc2)CC1)CN1Cc2cc3ccccc3nc2C1=O`: the viability at 10 µM came out at 95.5% in test [1] and 98.4% in test [4]. For the same compound, the IC50 in [2] turned out to be 72.7 µM; in test [6], 67.8 µM. Moreover, the viability at 25 µM turned out to be 85.6% in test [3] and 84.2% in test [5]. Besides, the viability at 50 µM in test [7] is 83.3%; in [8], 79.3%.
